From paper PMC4038446 (Bioorganic & medicinal chemistry letters, 2012)

Molecular target: T1, AKR1C3 (Homo sapiens, UniProt P42330)
T1 sequence (P42330 1-323): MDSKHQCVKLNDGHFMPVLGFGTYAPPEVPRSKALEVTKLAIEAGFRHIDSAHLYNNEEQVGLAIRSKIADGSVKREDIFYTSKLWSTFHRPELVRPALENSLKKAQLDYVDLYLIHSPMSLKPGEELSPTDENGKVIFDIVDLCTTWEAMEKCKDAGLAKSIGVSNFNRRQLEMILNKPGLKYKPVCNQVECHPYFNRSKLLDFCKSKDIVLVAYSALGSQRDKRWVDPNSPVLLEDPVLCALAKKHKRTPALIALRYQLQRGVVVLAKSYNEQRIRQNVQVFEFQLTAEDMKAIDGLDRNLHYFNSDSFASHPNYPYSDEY
Assay: primary inhibition assay
Assay type: biochemical
Details: 10 µM compound, 1-acenaphthenol, NAD+, pH 9.0
Procedure, shortened: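 Recombinant enzyme oxidises 1-acenaphthenol with 2.3 mM NAD+. Medium is 100 mM phosphate pH 9.0, 0.005% Triton X-114, 5% DMSO. […] Test compound is at 10 µM. NADH increase is read at 340 nm, and initial velocities are compared with compound-free controls. Values are the mean of two independent experiments.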

| AKR1C3 inhibition (%) | Compound |
| --- | --- |
| almost completely lost | CCOc1cccc(C(=O)Nc2ccc(Br)cc2C(=O)O)c1 [Compound 14] |
| almost completely lost | CCCCOc1cccc(C(=O)Nc2ccc(Br)cc2C(=O)O)c1 [Compound 15] |

| Compound | AKR1C3 inhibition (%) |
| --- | --- |
| O=C(Nc1ccc(Br)cc1C(=O)O)c1ccc(F)c([N+](=O)[O-])c1 [Compound 8] | no AKR1C3 isoform inhibition was observed |
